Experimental data from ChEMBL document CHEMBL4689842, “EUbOPEN Chemogenomics Library wave 1” (2021).

Tested on: U2OS
Assay: Multiplex assay against U2OS
Type: toxicity, cell-based
Conditions: human
How it was run: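 Tubulin, mitochondrial-mass and membrane-permeability phenotypes are per cents of healthy-nucleus cells. Cells were gated by CellPathfinder machine learning into Hoechst high-intensity objects or normal cells, normal cells into healthy, pyknosed or fragmented nuclei, and pyknosed cells into mitotic or apoptotic. Before that, live cells stained at seeding with Hoechst33342, BioTracker Green Microtubule Cytoskeleton Dye, MitoTracker Red and Annexin V Alexa Fluor 680 were imaged on a CQ1 microscope at 37°C and 5% CO2 after compound addition.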

[1] = 12 h, 1 µM, compound concentration 1 uM, replicate 1
[2] = 12 h, 1 µM, compound concentration 1 uM, replicate 2
[3] = 12 h, 10 µM, compound concentration 10 uM, replicate 1
[4] = 12 h, 10 µM, compound concentration 10 uM, replicate 2
[5] = 24 h, 1 µM, compound concentration 1 uM, replicate 1
[6] = 24 h, 1 µM, compound concentration 1 uM, replicate 2
[7] = 24 h, 10 µM, compound concentration 10 uM, replicate 1
[8] = 24 h, 10 µM, compound concentration 10 uM, replicate 2
[9] = 48 h, 1 µM, compound concentration 1 uM, replicate 1
[10] = 48 h, 1 µM, compound concentration 1 uM, replicate 2
[11] = 48 h, 10 µM, compound concentration 10 uM, replicate 1
[12] = 48 h, 10 µM, compound concentration 10 uM, replicate 2

Q: With `Cc1nc(N2CC[C@H](O)C2)ncc1-c1cc(C(F)(F)F)cc2[nH]ncc12` as the compound, how does the “Population Apoptotic (%)” value [1] read?
A: The value was 25%.

Q: What about the “Population Fragmented Nuclei (%)” value [1] of the same compound?
A: Its value is 2%.

Q: What about the “Population Healthy Nuclei (%)” value [1] of the same compound?
A: The value was 93%.

Q: And the “Population Hoechst High Intensity Objects (%)” value [1]?
A: The value was 3%.

Q: And the “Population Membrane Permeable-Phenotype (%)” value [1]?
A: The value was 6%.

Q: What about the “Population Mitochondria Different-Phenotype (%)” value [1] of the same compound?
A: Its value is 24%.

Q: What about the “Population Mitotic Cells (%)” value [1] of the same compound?
A: The value was 75%.

Q: What about the “Population Normal (%)” value [1] of the same compound?
A: Its value is 96%.

Q: And the “Population Pyknosed Nuclei (%)” value [1]?
A: Its value is 4%.

Q: What about the “Population Tubulin-Different-Phenotype (%)” value [1] of the same compound?
A: The value was 22%.

Q: What about the “Total Cell Count” value [1] of the same compound?
A: The value was 181.

Q: What about the “Population Apoptotic (%)” value [2] of the same compound?
A: Its value is 14%.

Q: What about the “Population Fragmented Nuclei (%)” value [2] of the same compound?
A: Its value is 4%.

Q: And the “Population Healthy Nuclei (%)” value [2]?
A: The value was 89%.

Q: What about the “Population Hoechst High Intensity Objects (%)” value [2] of the same compound?
A: Its value is 11%.

Q: What about the “Population Membrane Permeable-Phenotype (%)” value [2] of the same compound?
A: Its value is 5%.

Q: What about the “Population Mitochondria Different-Phenotype (%)” value [2] of the same compound?
A: Its value is 28%.

Q: And the “Population Mitotic Cells (%)” value [2]?
A: The value was 85%.

Q: What about the “Population Normal (%)” value [2] of the same compound?
A: Its value is 88%.

Q: What about the “Population Pyknosed Nuclei (%)” value [2] of the same compound?
A: Its value is 5%.

Q: What about the “Population Tubulin-Different-Phenotype (%)” value [2] of the same compound?
A: Its value is 19%.

Q: And the “Total Cell Count” value [2]?
A: The value was 111.

Q: And the “Population Apoptotic (%)” value [3]?
A: Its value is 60%.

Q: And the “Population Fragmented Nuclei (%)” value [3]?
A: The value was 6%.

Q: And the “Population Healthy Nuclei (%)” value [3]?
A: Its value is 88%.

Q: What about the “Population Hoechst High Intensity Objects (%)” value [3] of the same compound?
A: The value was 1%.

Q: And the “Population Membrane Permeable-Phenotype (%)” value [3]?
A: The value was 8%.

Q: What about the “Population Mitochondria Different-Phenotype (%)” value [3] of the same compound?
A: Its value is 22%.

Q: What about the “Population Mitotic Cells (%)” value [3] of the same compound?
A: Its value is 40%.

Q: What about the “Population Normal (%)” value [3] of the same compound?
A: Its value is 98%.

Q: And the “Population Pyknosed Nuclei (%)” value [3]?
A: Its value is 5%.

Q: And the “Population Tubulin-Different-Phenotype (%)” value [3]?
A: Its value is 26%.

Q: What about the “Total Cell Count” value [3] of the same compound?
A: Its value is 158.

Q: And the “Population Apoptotic (%)” value [4]?
A: Its value is 16%.

Q: What about the “Population Fragmented Nuclei (%)” value [4] of the same compound?
A: Its value is 9%.

Q: And the “Population Healthy Nuclei (%)” value [4]?
A: The value was 84%.

Q: What about the “Population Hoechst High Intensity Objects (%)” value [4] of the same compound?
A: Its value is 12%.

Q: And the “Population Membrane Permeable-Phenotype (%)” value [4]?
A: Its value is 6%.

Q: And the “Population Mitochondria Different-Phenotype (%)” value [4]?
A: The value was 31%.

Q: What about the “Population Mitotic Cells (%)” value [4] of the same compound?
A: The value was 83%.

Q: And the “Population Normal (%)” value [4]?
A: The value was 87%.

Q: What about the “Population Pyknosed Nuclei (%)” value [4] of the same compound?
A: Its value is 6%.

Q: And the “Population Tubulin-Different-Phenotype (%)” value [4]?
A: Its value is 41%.

Q: And the “Total Cell Count” value [4]?
A: Its value is 153.

Q: What about the “Population Apoptotic (%)” value [5] of the same compound?
A: Its value is 27%.

Q: And the “Population Fragmented Nuclei (%)” value [5]?
A: Its value is 1%.

Q: And the “Population Healthy Nuclei (%)” value [5]?
A: Its value is 94%.

Q: What about the “Population Hoechst High Intensity Objects (%)” value [5] of the same compound?
A: Its value is 1%.

Q: And the “Population Membrane Permeable-Phenotype (%)” value [5]?
A: Its value is 7%.

Q: What about the “Population Mitochondria Different-Phenotype (%)” value [5] of the same compound?
A: Its value is 25%.

Q: And the “Population Mitotic Cells (%)” value [5]?
A: Its value is 72%.

Q: What about the “Population Normal (%)” value [5] of the same compound?
A: Its value is 98%.

Q: What about the “Population Pyknosed Nuclei (%)” value [5] of the same compound?
A: The value was 4%.

Q: And the “Population Tubulin-Different-Phenotype (%)” value [5]?
A: Its value is 24%.

Q: What about the “Total Cell Count” value [5] of the same compound?
A: Its value is 260.

Q: And the “Population Apoptotic (%)” value [6]?
A: Its value is 14%.

Q: What about the “Population Fragmented Nuclei (%)” value [6] of the same compound?
A: The value was 3%.

Q: What about the “Population Healthy Nuclei (%)” value [6] of the same compound?
A: Its value is 92%.

Q: And the “Population Hoechst High Intensity Objects (%)” value [6]?
A: The value was 6%.

Q: And the “Population Membrane Permeable-Phenotype (%)” value [6]?
A: Its value is 3%.

Q: And the “Population Mitochondria Different-Phenotype (%)” value [6]?
A: The value was 24%.

Q: And the “Population Mitotic Cells (%)” value [6]?
A: The value was 85%.

Q: And the “Population Normal (%)” value [6]?
A: Its value is 93%.

Q: And the “Total Cell Count” value [6]?
A: Its value is 121.

Q: What about the “Population Apoptotic (%)” value [7] of the same compound?
A: The value was 27%.

Q: What about the “Population Fragmented Nuclei (%)” value [7] of the same compound?
A: The value was 3%.

Q: What about the “Population Healthy Nuclei (%)” value [7] of the same compound?
A: Its value is 91%.

Q: What about the “Population Hoechst High Intensity Objects (%)” value [7] of the same compound?
A: The value was 4%.

Q: What about the “Population Membrane Permeable-Phenotype (%)” value [7] of the same compound?
A: The value was 5%.

Q: What about the “Population Mitochondria Different-Phenotype (%)” value [7] of the same compound?
A: The value was 12%.

Q: And the “Population Mitotic Cells (%)” value [7]?
A: Its value is 72%.

Q: What about the “Population Normal (%)” value [7] of the same compound?
A: The value was 95%.

Q: What about the “Population Pyknosed Nuclei (%)” value [7] of the same compound?
A: Its value is 4%.

Q: And the “Population Tubulin-Different-Phenotype (%)” value [7]?
A: Its value is 28%.

Q: What about the “Total Cell Count” value [7] of the same compound?
A: The value was 173.

Q: And the “Population Apoptotic (%)” value [8]?
A: The value was 21%.

Q: What about the “Population Fragmented Nuclei (%)” value [8] of the same compound?
A: The value was 5%.

Q: What about the “Population Healthy Nuclei (%)” value [8] of the same compound?
A: Its value is 81%.

Q: And the “Population Hoechst High Intensity Objects (%)” value [8]?
A: The value was 9%.

Q: What about the “Population Membrane Permeable-Phenotype (%)” value [8] of the same compound?
A: The value was 13%.

Q: What about the “Population Mitochondria Different-Phenotype (%)” value [8] of the same compound?
A: Its value is 40%.

Q: And the “Population Mitotic Cells (%)” value [8]?
A: The value was 78%.

Q: What about the “Population Normal (%)” value [8] of the same compound?
A: The value was 90%.

Q: What about the “Population Pyknosed Nuclei (%)” value [8] of the same compound?
A: Its value is 12%.

Q: And the “Population Tubulin-Different-Phenotype (%)” value [8]?
A: Its value is 46%.

Q: What about the “Total Cell Count” value [8] of the same compound?
A: Its value is 141.

Q: What does the source list for `Cc1ccccc1C(c1ccccc1C)N1C2CCC1CC(O)(c1ccccc1)C2` (configuration not stated)?
A: Population Healthy Nuclei (%) [1]: 82%; Population Mitotic Cells (%) [1]: 66%; Population Normal (%) [1]: 89%; Total Cell Count [1]: 131; Population Healthy Nuclei (%) [2]: 81%; Population Mitotic Cells (%) [2]: 50%; Population Normal (%) [2]: 90%; Total Cell Count [2]: 80; Population Healthy Nuclei (%) [3]: 73%; Population Mitotic Cells (%) [3]: 64%; Population Normal (%) [3]: 96%; Total Cell Count [3]: 158; Population Healthy Nuclei (%) [4]: 81%; Population Mitotic Cells (%) [4]: 60%; Population Normal (%) [4]: 86%; Total Cell Count [4]: 71; Population Healthy Nuclei (%) [5]: 82%; Population Mitotic Cells (%) [5]: 88%; Population Normal (%) [5]: 97%; Total Cell Count [5]: 149; Population Healthy Nuclei (%) [6]: 77%; Population Mitotic Cells (%) [6]: 80%; Population Normal (%) [6]: 95%; Total Cell Count [6]: 89; Population Healthy Nuclei (%) [7]: 74%; Population Mitotic Cells (%) [7]: 65%; Total Cell Count [7]: 201; Population Healthy Nuclei (%) [8]: 65%; Population Mitotic Cells (%) [8]: 50%; Population Normal (%) [8]: 93%; Total Cell Count [8]: 85; Population Healthy Nuclei (%) [9]: 89%; Population Mitotic Cells (%) [9]: 68%; Total Cell Count [9]: 157; Population Healthy Nuclei (%) [10]: 88%; Population Mitotic Cells (%) [10]: 87%; Population Normal (%) [10]: 97%; Total Cell Count [10]: 98; Population Healthy Nuclei (%) [11]: 71%; Population Mitotic Cells (%) [11]: 43%; Population Normal (%) [11]: 95%; Total Cell Count [11]: 289; Population Healthy Nuclei (%) [12]: 68%; Population Mitotic Cells (%) [12]: 40%; Population Normal (%) [12]: 85%; Total Cell Count [12]: 141
